This passage reports viability, differential viability (reversal) and inhibition results from PubChem BioAssay.

Active and inactive are the calls of the source. Rule as the data show it, unless noted: active = inhibition above about 30%; inactive = the rest.

Test [1] is described as follows: reduced viability of SK-BR-3 breast cancer cells – cell-based, 24 h, human, pilot screen (AID 572;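 active = viability at or below 10% of carrier control in both of two separate runs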;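 also: compound exposure lasted between 18 and 24 h rather than exactly 24 h; 100% = carrier-treated control wells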). As to conditions: SK-BR-3 viability, CellTiter-Glo luminescence, at 10 µM, stronger effect = lower value. For orientation: In ATP-based viability assays light output follows the ATP content of the culture.
A short description of test [2]: HUVEC growth inhibition – cell-based, human, primary screen (AID 575;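 active = viability at or below 30% in both replicate assays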;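 also: 100% = median of untreated cell wells with 0.1% DMSO on each plate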). As to conditions: HUVEC proliferation, CellTiter-Glo luminescence, 72 h; at 10 µM; stronger effect = lower value. In short, it runs like this: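 Test system: primary human umbilical vein endothelial cells; medium: endothelial basal medium with 2% FBS plus growth supplements; dosing: 10 µM compound only; times: 72 h treatment at 37 °C; signal: CTG luminescence; read-out: % viability relative to median vehicle-well signal on each plate; control set: vehicle and MePR control wells; plate: 384-well, collagen-coated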

Test [3] in a line: H69AR cell proliferation blockers – human, duplicate replicates, primary screen (AID 580;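 active = viability at or under a set limit in both replicates, limit being median viability minus 3 SD, cut at about 48% in these data, passing the limit was not always enough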;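 also: 100% = mean luminescence of untreated wells and 0% = no signal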). To be noted: H69AR lung tumor cells viability, ATP luminescence, 72 h; at 10 µM; stronger effect = lower value.
Test [4] can be described thus: MRP1 drug-resistance reversers in H69AR cells – cell-based, doxorubicin co-treatment, pilot screen (AID 601;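 active = viability loss from added drug above about 55%, and viability with drug at most 40%, in both replicates, limit read from the data, passing the limit was not always enough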). As to conditions: CellTiter-Glo, 72 h, at 10 µM; for differential viability (reversal): stronger effect = higher value.
Test [5] can be described thus: yeast transport mutant growth inhibition pilot in 384-well plates, post-Golgi transport modulator project (AID 636; in the data active = inhibition above about 31%). As to conditions: absorbance 615 nm, about 18 h, stronger effect = higher value.
Test [6] in a line: growth suppression of yeast trafficking mutant, preliminary HTS, modulators of trafficking downstream of Golgi apparatus project, 1536-format plate, OD 615 nm (AID 637). To be noted: yeast transport mutant growth, absorbance 615 nm, 18 h; stronger effect = higher value.
The mark [7] stands for this setting: H69AR cells + 2 uM doxorubicin, measured here: viability with 2 uM doxorubicin, stronger effect = lower value.
[8] abbreviates: H69AR cells, compound alone cytotoxicity.

Turning to `O=S(=O)(NCC1CCCO1)c1ccc2c(c1)OCCO2` (centres undefined), the viability is 128% (inactive) in test [1]; 98% (inactive) in test [2]; 97.6% (inactive) in test [3]; 96.8% in test [4] (setting [7]); 97.6% in test [4] (setting [8]). Also, the differential viability (reversal) in test [4] (H69AR cells + 2 uM doxorubicin) is 0.805% (inactive). Further, the inhibition in test [5] was 0.41% (inactive); in test [6], -5.48% (inactive).
On to `Cc1cc(NC(=O)CSc2nc(C3CC3)nc3sc4c(c23)CCC(C)C4)no1` (centres undefined), for which the viability is 90% (inactive) in test [1]; 108% (inactive) in test [2]; 102% (inactive) in test [3]; 86.4% in test [4] (setting [7]); 102% in test [4] (setting [8]). Moreover, in test [4] (H69AR cells + 2 uM doxorubicin), the differential viability (reversal) was 15.6% (inactive). The inhibition was -5.2% (inactive) in test [5] and -0.18% (inactive) in test [6].
Take `COC(=O)C1(C)NC(c2cccs2)C2C(=O)N(c3ccccc3F)C(=O)C21` (centres undefined): the viability is 80% (inactive) in test [1]; 96.3% (inactive) in test [2]; 99.3% (inactive) in test [3]; 94.4% in test [4] (setting [7]); 99.3% in test [4] (setting [8]). Also, the differential viability (reversal) in test [4] (H69AR cells + 2 uM doxorubicin) is 4.93% (inactive). Besides, the inhibition in test [5] was -0.27% (inactive); in test [6] it was -0.48% (inactive).
For the molecule `COCCn1c(Sc2nc(C)cs2)nc2c1c(=O)[nH]c(=O)n2C`, the viability in test [1] is 85% (inactive); in test [2], 106% (inactive); in test [3], 101% (inactive); in test [4] (setting [7]) it was 96.6%; in test [4] (setting [8]) it was 101%. In test [4] (H69AR cells + 2 uM doxorubicin), the differential viability (reversal) was 4.51% (inactive). In addition, the inhibition in test [5] is -5.07% (inactive); in test [6], 3.45% (inactive).
As for `O=C(CSc1nc(-c2ccco2)cc(C(F)(F)F)n1)N1CCCc2ccccc21`, the viability in test [1] is 109% (inactive); in test [2], 72.5% (inactive); in test [3], 84% (inactive); in test [4] (setting [7]), 81.9%; in test [4] (setting [8]), 84%. In addition, the differential viability (reversal) in test [4] (H69AR cells + 2 uM doxorubicin) was 2.16% (inactive). In addition, the inhibition in test [5] was -1.05% (inactive); in test [6], -0.16% (inactive).
As for `CCOc1ncccc1C(=O)Nc1ccc(Cl)cc1`, the viability is 92% (inactive) in test [1]; 91.4% (inactive) in test [2]; 79.8% (inactive) in test [3]; 83.2% in test [4] (setting [7]); 79.8% in test [4] (setting [8]). For the same molecule, the differential viability (reversal) in test [4] (H69AR cells + 2 uM doxorubicin) was -3.41% (inactive). Besides, the inhibition in test [5] is 1.17% (inactive); in test [6], 0.49% (inactive).
For `CC(C)NC(=O)c1ccccc1NC(=O)CCS(=O)(=O)Cc1ccccc1`, the viability in test [1] was 116% (inactive); in test [2] it was 107% (inactive); in test [3] it was 87.7% (inactive); in test [4] (setting [7]) it was 89.1%; in test [4] (setting [8]) it was 87.7%. Moreover, the differential viability (reversal) in test [4] (H69AR cells + 2 uM doxorubicin) was -1.34% (inactive). The inhibition in test [5] was -1.64% (inactive); in test [6], 9.82% (inactive).
As to `COc1ccccc1-c1noc(-c2ccco2)n1`, the viability in test [1] was 102% (inactive); in test [2], 91% (inactive); in test [3], 90.7% (inactive); in test [4] (setting [7]) it was 93.5%; in test [4] (setting [8]), 90.7%. In addition, the differential viability (reversal) in test [4] (H69AR cells + 2 uM doxorubicin) is -2.78% (inactive). Further, the inhibition in test [5] was 0% (inactive); in test [6], -3.55% (inactive).
On to `CCOC(=O)C1CCN(CC(=O)c2c(C)[nH]c3ccccc23)CC1`, for which the viability is 100% (inactive) in test [1]; 112% (inactive) in test [2]; 92.6% (inactive) in test [3]; 91.9% in test [4] (setting [7]); 92.6% in test [4] (setting [8]). In test [4] (H69AR cells + 2 uM doxorubicin), the differential viability (reversal) is 0.74% (inactive). Besides, the inhibition in test [5] was -0.67% (inactive); in test [6], -2.73% (inactive).
With `CC(=O)Nc1nc(=S)ss1`, the viability in test [1] is 135% (inactive); in test [2], 103% (inactive); in test [3] it was 87.5% (inactive); in test [4] (setting [7]), 95.7%; in test [4] (setting [8]), 87.5%. Moreover, the differential viability (reversal) in test [4] (H69AR cells + 2 uM doxorubicin) was -8.28% (inactive). Also, the figures for the inhibition in test [5] and in test [6] were -1.3% (inactive) and -0.33% (inactive), respectively.
On to `N#Cc1cc2ccccc2nc1SCC(=O)Nc1ccccc1N1CCOCC1`, for which the viability in test [1] is 93% (inactive); in test [2], 64.4% (inactive); in test [3], 82.2% (inactive); in test [4] (setting [7]), 93%; in test [4] (setting [8]) it was 82.2%. In addition, the differential viability (reversal) in test [4] (H69AR cells + 2 uM doxorubicin) was -10.8% (inactive). Further, the inhibition in test [5] was -3.25% (inactive); in test [6], 0.33% (inactive).
On to `CCOC(=O)c1c(C)oc2ccc(NS(=O)(=O)c3ccc4c5c(cccc35)C(=O)N4)cc12`, for which the viability in test [1] was 103% (inactive); in test [2] it was 76.9% (inactive); in test [3] it was 83.9% (inactive); in test [4] (setting [7]), 83.1%; in test [4] (setting [8]), 83.9%. Besides, the differential viability (reversal) in test [4] (H69AR cells + 2 uM doxorubicin) is 0.75% (inactive). Moreover, the inhibition in test [5] was -7.53% (inactive); in test [6], 5.27% (inactive).
For the molecule `CN1[C@@H]2CC(OC(=O)[C@H](CO)c3ccccc3)C[C@H]1[C@@H]1O[C@@H]12` (some centres undefined), the viability was 104% (inactive) in test [1]; 96.7% (inactive) in test [2]; 102% (inactive) in test [3]; 95.3% in test [4] (setting [7]); 102% in test [4] (setting [8]). Also, the differential viability (reversal) in test [4] (H69AR cells + 2 uM doxorubicin) is 6.26% (inactive). For the same molecule, the values for the inhibition in test [5] and in test [6] were -2.08% (inactive) and -2.83% (inactive), respectively.
As to `CC(C)NCC(O)COc1ccc(CC(N)=O)cc1` (centres undefined), the viability in test [1] was 88% (inactive); in test [2] it was 87.5% (inactive); in test [3], 88.1% (inactive); in test [4] (setting [7]) it was 88.7%; in test [4] (setting [8]) it was 88.1%. The differential viability (reversal) in test [4] (H69AR cells + 2 uM doxorubicin) was -0.64% (inactive). The results for the inhibition in test [5] and in test [6] were 1.95% (inactive) and -2.67% (inactive), respectively.
Regarding `Cc1ccc2nc3c(cc(C(=O)NCC4CCCO4)n3C)c(=O)n2c1` (centres undefined), the viability in test [1] was 134% (inactive); in test [2], 110% (inactive); in test [3], 94.9% (inactive); in test [4] (setting [7]), 87.1%; in test [4] (setting [8]) it was 94.9%. Moreover, in test [4] (H69AR cells + 2 uM doxorubicin), the differential viability (reversal) was 7.85% (inactive). Further, the inhibition in test [5] was -0.96% (inactive); in test [6], 25.2% (inactive).
Take `CCC(CC)C1C(C#N)=C(N)Oc2n[nH]c(C)c21` (centres undefined): the viability was 85% (inactive) in test [1]; 91.9% (inactive) in test [2]; 24.9% (active) in test [3]; 69.6% in test [4] (setting [7]); 24.9% in test [4] (setting [8]). Moreover, in test [4] (H69AR cells + 2 uM doxorubicin), the differential viability (reversal) is -44.6% (inactive). Also, the values for the inhibition in test [5] and in test [6] were -6.22% (inactive) and -0.18% (inactive), respectively.
For `O=C(O)Cc1ccccc1C(=O)O`, the viability in test [1] was 120% (inactive); in test [2], 92.2% (inactive); in test [3], 95.1% (inactive); in test [4] (setting [7]) it was 95.4%; in test [4] (setting [8]) it was 95.1%. Further, the differential viability (reversal) in test [4] (H69AR cells + 2 uM doxorubicin) was -0.3% (inactive). For the same molecule, the inhibition in test [5] was -6.85% (inactive); in test [6], 1.29% (inactive).
As to `COCCCNC(=O)CCn1c(=O)c2ccccc2n(CC(=O)Nc2ccc(C)cc2C)c1=O`, the viability was 101% (inactive) in test [1]; 106% (inactive) in test [2]; 87.1% (inactive) in test [3]; 79.9% in test [4] (setting [7]); 87.1% in test [4] (setting [8]). Further, in test [4] (H69AR cells + 2 uM doxorubicin), the differential viability (reversal) is 7.22% (inactive). For the same molecule, the inhibition was 1.3% (inactive) in test [5] and -5.41% (inactive) in test [6].

A word on the viability: it is a read-out of living cells in per cent, often relative to untreated cells. As a reminder, the inhibition is the drop in the measured response relative to a control, in per cent.
